Assay results taken from ChEMBL document CHEMBL1125930, “3-O-alkylascorbic acids as free-radical quenchers: synthesis and inhibitory effect on lipid peroxidation” (J Med Chem, 1991).

Experiments:
[1] = Partition ratio obtained from HPLC analysis.; format: ADME
Rattus norvegicus [2] = species on record: Rattus norvegicus; experiment: The compound was tested for the inhibition of lipid peroxidation in rat liver microsomes induced by [Fe2+] at a concentration of 10E-5 M.; format: functional
Summary of the method: (§1)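 Liver microsomes from 24 h-fasted Wistar rats (8000g then 105000g pellet, in 0.15 M KCl, protein by Lowry). 1 mL mix: 83.5 mM KCl, 37.2 mM Tris-HCl pH 7.4, 10 μM FeSO4, 2 mg microsomal protein, compound in 0.01 mL DMF. 37 °C for 20 min. TBA-reactive material read at 532 nm after n-BuOH/pyridine extraction. Reported against vehicle control.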

Rattus norvegicus [3] = species on record: Rattus norvegicus; experiment: The compound was tested for the inhibition of lipid peroxidation in rat liver microsomes induced by [Fe3+] at a concentration of 10E-5 M.; format: functional
Summary of the method: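 Fasted Wistar rat liver microsomes, 2.0 mg protein in 1 mL of 83.5 mM KCl/37.2 mM Tris-HCl pH 7.4. Peroxidation started with 1 mM ADP, 10 μM FeCl3 and 0.02 mM NADPH. Compound added in 0.01 mL DMF. 37 °C for 20 min, stopped on ice. Malondialdehyde measured as TBA-reactive material: 95 °C for 20 min, butanol/pyridine extract, A532. Compared with vehicle control.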

Rattus norvegicus [4] = species on record: Rattus norvegicus; experiment: The compound was tested for the stimulation of lipid peroxidation in rat liver microsomes induced by [Fe2+] at a concentration of 10E-5 M.; format: functional; summary of the method: as §1

| SMILES | k' [1] | inhibition (Rattus norvegicus [2]) [%] | inhibition (Rattus norvegicus [3]) [%] | Stimulation (Rattus norvegicus [4]) [%] |
| --- | --- | --- | --- | --- |
| O=C1O[C@H]([C@@H](O)CO)C(O)=C1O [ASCORBIC ACID] | < 0.1 | – | – | 72 |
| CCCCOC(=O)COC1=C(O)OC(C(O)CO)C1=O (centres undefined) | – | – | 10 | – |
| CCCCCCCCCCOC(=O)COC1=C(O)C(=O)OC1C(O)CO (centres undefined) | – | 31 | – | – |
| CCCCCCCCOC1=C(O)C(=O)OC1C(O)CO (centres undefined) | 0.62 | 9 | 40 | – |
| CCCCCCCCCCOC1=C(OCCCCCCCCCC)C(C(O)CO)OC1=O (centres undefined) | – | – | 2 | – |
| CCCCCCCCCCCCCCCCC(=O)COC1=C(O)OC(C(O)CO)C1=O (centres undefined) | 0.45 | – | 55 | – |
| CCCCCCCCCCCCCCCCCCOC1=C(O)[C@@H](C(O)CO)OC1=O (some centres undefined) | 1.13 | 29 | 88 | – |
| CCCCCCCCCCCCCCC(=O)COC1=C(O)C(=O)OC1C(O)CO (centres undefined) | 4.33 | 33 | 65 | – |
| CCCCCCCCCCC(=O)COC1=C(O)C(=O)OC1C(O)CO (centres undefined) | 1.14 | 44 | 88 | – |
| CCCCCCCCC(=O)COC1=C(O)C(=O)OC1C(O)CO (centres undefined) | 0.55 | 33 | 64 | – |

Further lines, with some results ahead:

| k' [1] | SMILES | inhibition (Rattus norvegicus [2]) [%] | inhibition (Rattus norvegicus [3]) [%] | Stimulation (Rattus norvegicus [4]) [%] |
| --- | --- | --- | --- | --- |
| 17.34 | CCCCCCCCCCCCCCCCCCOC1=C(O)C(=O)OC1C(O)CO (centres undefined) | 7 | 45 | – |
| 4.78 | CCCCCCCCCCCCCCOC1=C(O)C(=O)OC1C(O)CO (centres undefined) | 30 | 81 | – |
| 2.49 | CCCCCCCCCCCCOC1=C(O)C(=O)OC1C(O)CO (centres undefined) | 34 | 88 | – |
| 1.27 | CCCCCCCCCCOC1=C(O)C(=O)OC1C(O)CO (centres undefined) | 44 | 91 | – |
| 0.63 | CCCCCCCCCCCCOC1=C(O)OC(C(O)CO)C1=O (centres undefined) | – | 83 | – |
| 9.09 | CCCCCCCCCCCCCCCCOC1=C(O)C(=O)OC1C(O)CO (centres undefined) | 21 | 74 | – |
| 0.24 | CCCCCCC(=O)COC1=C(O)C(=O)OC1C(O)CO (centres undefined) | 20 | 27 | – |
| 8.26 | CCCCCCCCCCCCCCCCC(=O)COC1=C(O)C(=O)OC1C(O)CO (centres undefined) | 28 | 43 | – |
| 2.25 | CCCCCCCCCCCCC(=O)COC1=C(O)C(=O)OC1C(O)CO (centres undefined) | 30 | 81 | – |
| < 0.1 | CC(=O)COC1=C(O)C(C2COC(C)(C)O2)OC1=O (centres undefined) | – | 2 | – |
| < 0.1 | O=C1OC(C(O)CO)C(OCc2cccnc2)=C1O (centres undefined) | – | 2 | – |
| < 0.2 | CCCCCCCCOC1=C(O)OC(C(O)CO)C1=O (centres undefined) | – | 20 | – |
